In paper PMC11729038 (Bioorganic & medicinal chemistry letters, 2024):

Experiments:
[1] = Reaction of electrophiles with CoASH, adduct formation monitored by LC-MS; assay type: physicochemical; details: for kforward, reaction with CoASH: 25 °C, pH 7.5 phosphate buffer, 2 mM each of CoASH and electrophile, 1 mM TCEP, 5% MeOH, same with and without 1.2 μM AANAT
In short: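 Uncatalyzed electrophile–CoASH reactions contained 5% MeOH for electrophile dissolution. CoASH adduct formation was followed over time by LC-MS. Rate constants came from global kinetic fitting of product accumulation. Upper and lower bounds were set within a 0.83 relative error threshold.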

AANAT = AANAT (Ovis aries, UniProt Q29495); assay: AANAT enzymatic; assay type: biochemical, Ovis aries (sheep); details: for Inhibition of AANAT at 10 μM test compound concentration: sheep AANAT; for Fold less potent than 1 (AANAT IC50): relative to compound 1
melatonin receptors = details: cited from earlier work
human AANAT enzyme = details: cited from earlier work
[2] = cited from earlier work
sheep AANAT enzyme = details: truncated bisubstrate inhibitor versus 2; cited from earlier work

AANAT, sequence (Q29495 whole entry): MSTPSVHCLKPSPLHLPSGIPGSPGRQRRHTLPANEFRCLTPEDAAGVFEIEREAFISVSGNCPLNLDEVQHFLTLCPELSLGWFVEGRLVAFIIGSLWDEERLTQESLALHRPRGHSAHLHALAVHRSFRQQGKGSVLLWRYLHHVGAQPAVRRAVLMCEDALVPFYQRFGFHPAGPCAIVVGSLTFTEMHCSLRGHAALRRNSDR

Question: Which results are given for `C=CC(=O)NCc1c[nH]c2ccccc12` [Compound 10]?
Answer: kforward, reaction with CoASH [1]: 0.00026 M⁻¹ s⁻¹; Reaction rate with CoASH at pH 6.8 relative to pH 7.5 ([1]; pH 6.8, in the presence of enzyme): several times slower than at pH 7.5

Question: Which “Inhibition of AANAT at 10 μM test compound concentration” value (shortened to “Inhibition of AANAT”) (AANAT) does the source give for `C=CC(=O)NCCc1c[nH]c2ccccc12` [Compound 11] here?
Answer: The value was “inactive”.

Question: And the “kforward, reaction with CoASH” value [1]?
Answer: Its value is 0.000146 M⁻¹ s⁻¹.

Question: Which “Fold less potent than 1 (AANAT IC50)” value (AANAT) does the source give for `O=C(CBr)NCc1c[nH]c2ccccc12` [Compound 8] here?
Answer: Its value is 6 X.

Question: For `O=C(CBr)NCCc1c[nH]c2ccccc12` [Compound 1, bromoacetyltryptamine, reference compound], which “Second order rate constant, reaction with CoASH” value ([1]; pH 6.8, absence of AANAT) is on record?
Answer: The value was 0.0218 M⁻¹ s⁻¹.

Question: What about the “Effect of AANAT on rate of reaction with CoASH” value ([1]; pH 7.5) of the same compound?
Answer: The value was “the same in the presence and absence of AANAT”.

Question: And the “Selectivity against melatonin receptors” value (melatonin receptors)?
Answer: The value was “lack selectivity”.

Question: Which “Inhibition of AANAT” value (AANAT) does the source give for `C=CS(=O)(=O)NCCc1c[nH]c2ccccc12` [Compound 13] here?
Answer: Its value is “inactive”.

Question: And the “kforward, reaction with CoASH” value [1]?
Answer: Its value is 0.00183 M⁻¹ s⁻¹.

Question: Which “Fold less potent than bromoacetyl analog 5 (reported IC50)” value (human AANAT enzyme) does the source give for `C=CC(=O)NCCc1csc2ccc(OC)cc12` [Compound 7] here?
Answer: The value was 40 X.

Question: Which “Inhibition of AANAT” value (AANAT) does the source give for `C=CS(=O)(=O)NCc1c[nH]c2ccccc12` [Compound 12] here?
Answer: Its value is “inactive”.

Question: And the “kforward, reaction with CoASH” value [1]?
Answer: Its value is 0.00435 M⁻¹ s⁻¹.

Question: With `CC(C)(CO[P@@](=O)(O)O[P@@](=O)(O)OC[C@H]1O[C@@H](n2cnc3c(N)ncnc32)[C@H](O)[C@@H]1OP(=O)(O)O)[C@@H](O)C(=O)NCCC(=O)NCCSCC(=O)NCCc1c[nH]c2ccccc12` [Compound 2] as the compound, how does the Cell permeability [2] read?
Answer: Its Cell permeability is “poor cell permeability”.

Question: With `O=C(CBr)NCCCc1c[nH]c2ccccc12` [Compound 9] as the compound, how does the “Fold less potent than 1 (AANAT IC50)” value (AANAT) read?
Answer: Its value is 6 X.

Question: With `CC(C)(COP(=O)(O)OP(=O)(O)OC[C@H]1O[C@@H](n2cnc3c(N)ncnc32)[C@H](O)[C@@H]1OP(=O)(O)O)[C@@H](O)C(=O)NCCC(=O)NCCSC(=O)NCCc1c[nH]c2ccccc12` [Compound 3a] as the compound, how does the “Fold less potent than 2 (reported)” value (sheep AANAT enzyme) read?
Answer: The value was 4 X.

Question: Which “Selectivity against melatonin receptors” value (melatonin receptors) does the source give for `O=C(CBr)NCCc1csc2ccc(O)cc12` [Compound 6] here?
Answer: The value was “lack selectivity”.
